Measurements: ChEMBL document CHEMBL4118159, “Discovery of tetrahydroindazoles as a novel class of potent and in vivo efficacious gamma secretase modulators” (Bioorg Med Chem, 2018)
pIC50: −log10 of the molar value. One block for each compound: values may come before it.

What was measured:
Gamma-secretase [1] = assay: Modulation of gamma secretase in human H4 cells expressing human wild type APP assessed as inhibition of amyloid beta 42 production after 22 hrs by electrochemiluminescence assay; assay type: cell-based
Procedure, shortened: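 H4 cells overexpressing human APPwt, 10,000/well, were exposed to compound 22 h at 37°C, 5% CO2. Supernatant was diluted with medium on an MSD anti-Aβ42 plate and detected with S-tag 6E10 (1:50, 1 h). Read-out was electrochemiluminescence.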

[2] = Volume of distribution at steady state in Han Wistar rat at 1 umol/kg, iv administered as bolus by LC/MS/MS analysis; assay type: ADME, organism-based; conditions: in vivo, read-out: Vdss
Procedure, shortened: (§1)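 Female fed Han Wistar rats received the compound as an i.v. solution. Blood was sampled at several time points and EDTA plasma prepared. Plasma levels were quantified by LC/MS/MS after acetonitrile precipitation, and PK parameters were calculated by non-compartmental analysis.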

[3] = Clearance in Han Wistar rat at 1 umol/kg, iv administered as bolus by LC/MS/MS analysis; assay type: ADME, organism-based; conditions: in vivo; procedure, shortened: as §1
Rattus norvegicus [4] = assay: Decrease in total amyloid beta levels in rat brain homogenate at 30 mg/kg, po measured after 3 hrs by electrochemiluminescence assay relative to control; parameters: scale not given: the % may be the effect or the level left; conditions: in vivo
[5] = Ratio of drug uptake in Han Wistar rat brain to plasma at 10 umol/kg, po administered via gavage measured 3 hrs post dose by LC/MS/MS analysis; assay type: ADME, organism-based
Procedure, shortened: (§2)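 Fasted female Han Wistar rats were dosed by oral gavage as a Natrosol suspension. Animals were sacrificed 3 h later and plasma and tissues collected and frozen. Concentrations were measured by LC/MS/MS after acetonitrile precipitation.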

[6] = Drug uptake in Han Wistar rat plasma at 10 umol/kg, po administered via gavage measured 3 hrs post dose by LC/MS/MS analysis; assay type: ADME, organism-based; procedure, shortened: as §2
[7] = Modulation of gamma secretase in rat E18 cells assessed as inhibition of amyloid beta 42 production after 22 hrs by electrochemiluminescence assay; assay type: cell-based
[8] = Drug uptake in Han Wistar rat brain at 10 umol/kg, po administered via gavage measured 3 hrs post dose by LC/MS/MS analysis; assay type: ADME, organism-based; conditions: read-out: Drug uptake; procedure, shortened: as §2
[9] = Unbound brain concentration in rat brain at 30 mg/kg, po measured after 3 hrs by LC/MS/MS analysis; assay type: ADME, organism-based; conditions: in vivo
Procedure, shortened: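 Unbound brain concentration estimated from unbound plasma exposure 3 h after oral dosing, assuming equal plasma–brain distribution. Plasma sampled after dosing in 0.5% Natrosol/0.01% Tween 80 and quantified by LC/MS/MS.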

[10] = Mean residence time in Han Wistar rat at 1 umol/kg, iv administered as bolus by LC/MS/MS analysis; assay type: ADME, organism-based; conditions: in vivo; procedure, shortened: as §1
Rattus norvegicus [11] = assay: Decrease in total amyloid beta 42 levels in rat brain homogenate at 30 mg/kg, po measured after 3 hrs by electrochemiluminescence assay relative to control; parameters: scale not given: the % may be the effect or the level left; conditions: in vivo
hERG (KCNH2) [12] = biological target: T1, hERG (KCNH2) (Homo sapiens, UniProt Q12809); assay: Inhibition of human ERG at 10 uM by patch clamp assay relative to control
[13] = Efflux ratio of apparent permeability from […] in MDCK cells expressing human MDR1 at 1 uM at pH 7.4; assay type: ADME, cell-based, Canis lupus familiaris; conditions: dog, pH 7.4, 1 µM
Procedure, shortened: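 MDCK-MDR1 monolayers, pH 7.4, 37°C; transport measured apical-to-basal and basal-to-apical from 1 µM initial donor concentration; apparent permeability coefficients derived for each direction, ratio taken.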

Cytochrome P450 2D6 = Cytochrome P450 2D6 (Homo sapiens, UniProt P10635); assay: Inhibition of CYP2D6 in human liver microsomes using dextromethorphan as substrate in presence of NADPH by LC-MS/MS analysis; assay type: ADME
Procedure, shortened: (§3)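 Human pooled liver microsomes (0.1 mg/ml) at 37°C in 0.1 M Tris with 5 mM MgCl2. Substrates were dextromethorphan 7 µM (2D6), diclofenac 4 µM (2C9), (S)-mephenytoin 30 µM (2C19) and testosterone 60 µM (3A4). Test compound ran at five concentrations. Reactions were started with 1 mM NADPH and stopped by cooling to 8°C plus acetonitrile. Metabolite was read by LC-MS/MS against an isotope internal standard, relative to no-compound control.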

[14] = Drug uptake in Han Wistar rat muscle at 10 umol/kg, po administered via gavage measured 3 hrs post dose by LC/MS/MS analysis; assay type: ADME, organism-based, Muscle tissue; conditions: read-out: Drug uptake; procedure, shortened: as §2
Cytochrome P450 2C19 = Cytochrome P450 2C19 (Homo sapiens, UniProt P33261); assay: Inhibition of CYP2C19 in human liver microsomes using (S)-mephenytoin as substrate in presence of NADPH by LC-MS/MS analysis; assay type: ADME; procedure, shortened: as §3
Rattus norvegicus [15] = assay: In vivo modulation of gamma secretase in rat brain homogenate assessed as decrease in amyloid beta 42 levels at 25 mg/kg, po measured after 3 hrs by electrochemiluminescence assay relative to control; assay type: functional; parameters: scale not given: the % may be the effect or the level left
Procedure, shortened: (§4)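 Rats dosed orally with compound in 0.5% Natrosol/0.01% Tween 80, then anesthetized (Ketavet, Inactin i.p.) and decapitated 3 h later. Brain slices were homogenized in 20 mM Tris pH 8.5 + 0.2% Triton X-100 (5-fold v/w) and spun 1 h at 210,000 x g, 4°C. Aβ42 in the supernatant was read by MSD electrochemiluminescence with S-tag 4G8 detection.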

Cytochrome P450 2C8 = biological target: T2, Cytochrome P450 2C8 (Homo sapiens, UniProt P10632); assay: Inhibition of CYP2C8 in human liver microsomes in presence of NADPH by LC-MS/MS analysis; assay type: ADME
T2 sequence (P10632 whole entry): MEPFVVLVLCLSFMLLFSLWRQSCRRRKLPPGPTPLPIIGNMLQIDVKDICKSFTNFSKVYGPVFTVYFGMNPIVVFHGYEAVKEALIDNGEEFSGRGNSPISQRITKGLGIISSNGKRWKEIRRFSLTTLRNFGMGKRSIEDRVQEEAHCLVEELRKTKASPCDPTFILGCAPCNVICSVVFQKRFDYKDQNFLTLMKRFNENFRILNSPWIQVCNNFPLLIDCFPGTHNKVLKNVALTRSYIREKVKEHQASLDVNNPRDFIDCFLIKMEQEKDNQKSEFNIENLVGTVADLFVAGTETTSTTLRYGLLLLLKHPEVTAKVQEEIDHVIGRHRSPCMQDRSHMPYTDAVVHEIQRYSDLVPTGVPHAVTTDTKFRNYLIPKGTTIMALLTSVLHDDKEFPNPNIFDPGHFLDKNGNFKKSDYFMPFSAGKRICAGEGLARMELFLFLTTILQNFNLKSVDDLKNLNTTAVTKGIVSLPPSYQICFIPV

[16] = Protein binding in rat plasma at 1 uM after 5 hrs by equilibrium dialysis based LC-MS/MS analysis; assay type: ADME, cell-free; conditions: read-out: PPB (converted)
Procedure, shortened: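 Equilibrium dialysis: rat EDTA plasma spiked to 1 µM final, dialysed against PBS with dextran (pH 7.4) across a 5–10 kDa membrane. Run 5 h at 37°C; both sides analyzed by HPLC-MS/MS.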

[17] = Apparent permeability from apical to basolateral side in MDCK cells expressing human MDR1 at 1 uM at pH 7.4; assay type: ADME, cell-based, Canis lupus familiaris; conditions: dog, MDCK-MDR1, pH 7.4
Procedure, shortened: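 MDCK-MDR1 monolayers; transport measured apical-to-basal and basal-to-apical at pH 7.4, 37°C, starting from 1 µM in the donor compartment; apparent permeability coefficients derived.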

Rattus norvegicus [18] = assay: In vivo modulation of gamma secretase in rat brain homogenate assessed as decrease in amyloid beta 42 levels at 30 mg/kg, po measured after 3 hrs by electrochemiluminescence assay relative to control; assay type: functional; parameters: scale not given: the % may be the effect or the level left; procedure, shortened: as §4
[19] = Ratio of drug uptake in Han Wistar rat muscle to brain at 10 umol/kg, po administered via gavage measured 3 hrs post dose by LC/MS/MS analysis; assay type: ADME, organism-based; conditions: in vivo
Procedure, shortened: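 Fasted female Han Wistar rats given 10 µmol/kg orally; sacrificed 3 h post dose, tissues collected and frozen; samples acetonitrile-precipitated, supernatant diluted 1:100 and quantified by LC-ESI-MS/MS; muscle-to-brain concentration ratio.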

hERG (KCNH2) [20] = biological target: T1, hERG (KCNH2); assay: Inhibition of human ERG at 1 uM by patch clamp assay relative to control
Cytochrome P450 3A4 = Cytochrome P450 3A4 (Homo sapiens, UniProt P08684); assay: Inhibition of CYP3A4 in human liver microsomes using testosterone as substrate in presence of NADPH by LC-MS/MS analysis; assay type: ADME; procedure, shortened: as §3
Gamma-secretase [21] = assay: Modulation of gamma-secretase in human E6 cells expressing HeLaTetON-NotchdeltaE-NLuc/CLuc-RBP assessed as notch cleavage after 16 hrs by bioluminescence assay; assay type: ADME, cell-based
Cytochrome P450 2C9 = Cytochrome P450 2C9 (Homo sapiens, UniProt P11712); assay: Inhibition of CYP2C9 in human liver microsomes using diclofenac as substrate in presence of NADPH by LC-MS/MS analysis; assay type: ADME; procedure, shortened: as §3
Cytochrome P450 2C9, sequence (P11712 whole entry): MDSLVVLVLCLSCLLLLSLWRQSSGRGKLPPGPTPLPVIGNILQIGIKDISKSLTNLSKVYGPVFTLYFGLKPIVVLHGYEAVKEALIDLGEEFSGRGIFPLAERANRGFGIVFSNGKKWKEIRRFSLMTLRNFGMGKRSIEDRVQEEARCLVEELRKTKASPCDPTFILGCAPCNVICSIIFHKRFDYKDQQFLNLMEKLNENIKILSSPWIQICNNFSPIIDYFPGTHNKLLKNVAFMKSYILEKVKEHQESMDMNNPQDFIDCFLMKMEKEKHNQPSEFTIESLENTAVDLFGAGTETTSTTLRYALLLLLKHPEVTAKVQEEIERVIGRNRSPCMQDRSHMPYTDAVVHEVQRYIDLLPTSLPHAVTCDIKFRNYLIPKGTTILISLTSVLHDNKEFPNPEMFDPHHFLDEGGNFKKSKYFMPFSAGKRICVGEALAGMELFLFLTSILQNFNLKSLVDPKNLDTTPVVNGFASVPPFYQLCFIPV

T1 sequence (Q12809 whole entry): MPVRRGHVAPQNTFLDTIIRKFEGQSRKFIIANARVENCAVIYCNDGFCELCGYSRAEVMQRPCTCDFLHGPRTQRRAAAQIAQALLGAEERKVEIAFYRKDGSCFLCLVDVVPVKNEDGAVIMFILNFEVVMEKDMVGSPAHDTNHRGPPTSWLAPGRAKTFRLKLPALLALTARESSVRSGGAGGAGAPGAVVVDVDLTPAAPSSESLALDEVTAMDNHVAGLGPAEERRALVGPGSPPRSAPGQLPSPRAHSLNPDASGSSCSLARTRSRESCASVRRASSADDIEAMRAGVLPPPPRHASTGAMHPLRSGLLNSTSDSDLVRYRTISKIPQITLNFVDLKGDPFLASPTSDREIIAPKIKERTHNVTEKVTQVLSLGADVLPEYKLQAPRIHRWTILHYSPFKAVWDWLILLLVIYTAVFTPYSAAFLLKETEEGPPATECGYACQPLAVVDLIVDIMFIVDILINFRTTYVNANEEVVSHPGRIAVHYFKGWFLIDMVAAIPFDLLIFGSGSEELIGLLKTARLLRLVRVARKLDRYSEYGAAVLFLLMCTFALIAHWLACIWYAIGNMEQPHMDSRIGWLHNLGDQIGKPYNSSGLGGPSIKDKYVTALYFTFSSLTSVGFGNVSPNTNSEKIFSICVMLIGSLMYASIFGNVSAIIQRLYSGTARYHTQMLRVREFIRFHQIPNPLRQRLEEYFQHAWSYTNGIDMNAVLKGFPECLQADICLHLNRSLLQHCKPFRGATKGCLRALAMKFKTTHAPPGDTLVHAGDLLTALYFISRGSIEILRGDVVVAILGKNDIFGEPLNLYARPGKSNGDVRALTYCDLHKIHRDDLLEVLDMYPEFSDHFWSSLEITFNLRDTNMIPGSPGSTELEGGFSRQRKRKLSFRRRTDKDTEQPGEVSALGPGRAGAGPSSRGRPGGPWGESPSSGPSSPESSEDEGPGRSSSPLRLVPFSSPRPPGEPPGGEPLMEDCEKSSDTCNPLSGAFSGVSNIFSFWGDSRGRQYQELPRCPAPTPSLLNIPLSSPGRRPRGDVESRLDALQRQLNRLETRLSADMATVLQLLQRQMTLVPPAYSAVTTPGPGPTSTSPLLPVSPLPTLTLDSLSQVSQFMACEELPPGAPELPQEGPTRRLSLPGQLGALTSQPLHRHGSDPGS
Cytochrome P450 2C19, sequence (P33261 whole entry): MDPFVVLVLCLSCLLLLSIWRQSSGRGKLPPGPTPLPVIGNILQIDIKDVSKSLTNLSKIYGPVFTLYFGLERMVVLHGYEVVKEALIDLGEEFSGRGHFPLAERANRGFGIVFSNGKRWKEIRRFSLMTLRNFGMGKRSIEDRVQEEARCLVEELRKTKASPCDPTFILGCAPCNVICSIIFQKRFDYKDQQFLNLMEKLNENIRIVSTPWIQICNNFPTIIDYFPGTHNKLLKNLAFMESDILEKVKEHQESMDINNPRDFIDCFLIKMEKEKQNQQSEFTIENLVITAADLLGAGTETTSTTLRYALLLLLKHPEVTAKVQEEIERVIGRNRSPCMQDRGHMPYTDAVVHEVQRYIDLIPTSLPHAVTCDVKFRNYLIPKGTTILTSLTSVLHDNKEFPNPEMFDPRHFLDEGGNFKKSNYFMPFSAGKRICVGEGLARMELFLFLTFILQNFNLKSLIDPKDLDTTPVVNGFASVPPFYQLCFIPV
Cytochrome P450 3A4, sequence (P08684 whole entry): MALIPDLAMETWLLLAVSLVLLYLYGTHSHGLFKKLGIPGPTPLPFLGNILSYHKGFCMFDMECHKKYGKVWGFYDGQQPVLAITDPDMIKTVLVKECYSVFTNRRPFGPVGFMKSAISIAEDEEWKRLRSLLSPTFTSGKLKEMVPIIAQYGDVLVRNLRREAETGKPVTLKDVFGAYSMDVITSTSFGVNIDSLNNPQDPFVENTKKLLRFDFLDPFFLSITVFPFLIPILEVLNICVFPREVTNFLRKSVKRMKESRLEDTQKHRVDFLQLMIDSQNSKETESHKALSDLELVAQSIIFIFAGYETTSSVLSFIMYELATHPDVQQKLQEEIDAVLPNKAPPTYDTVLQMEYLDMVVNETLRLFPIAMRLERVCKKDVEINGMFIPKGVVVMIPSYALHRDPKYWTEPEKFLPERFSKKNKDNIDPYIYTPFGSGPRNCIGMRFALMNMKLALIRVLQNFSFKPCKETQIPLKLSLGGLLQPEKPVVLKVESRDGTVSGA
Cytochrome P450 2D6, sequence (P10635 whole entry): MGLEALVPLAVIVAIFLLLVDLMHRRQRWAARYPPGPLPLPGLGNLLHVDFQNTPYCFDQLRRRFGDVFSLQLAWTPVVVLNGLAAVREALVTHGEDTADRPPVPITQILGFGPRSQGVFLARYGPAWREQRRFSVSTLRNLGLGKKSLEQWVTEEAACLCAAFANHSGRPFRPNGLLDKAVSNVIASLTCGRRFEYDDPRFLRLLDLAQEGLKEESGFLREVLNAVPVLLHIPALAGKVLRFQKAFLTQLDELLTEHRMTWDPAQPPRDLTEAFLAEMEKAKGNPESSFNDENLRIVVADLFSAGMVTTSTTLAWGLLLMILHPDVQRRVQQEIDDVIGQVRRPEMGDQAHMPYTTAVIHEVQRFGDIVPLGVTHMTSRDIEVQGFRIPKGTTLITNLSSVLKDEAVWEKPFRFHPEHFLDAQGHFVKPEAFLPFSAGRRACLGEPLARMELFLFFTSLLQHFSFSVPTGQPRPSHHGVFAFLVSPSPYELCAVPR

Compound: CCn1nc(Cl)c2c1CCC(Nc1nc3c(-c4ccc(F)cc4C)cccn3n1)C2 (centres undefined)
pIC50 (Gamma-secretase [1]): 6.12

Compound: CCn1ncc2c1CC[C@@H](Nc1nc3c(-c4ccc(F)cc4C)cccn3n1)C2
Vd [2]: 1.5 L/kg
clearance [3]: 40 mL/min/kg
Activity (Rattus norvegicus [4]): 5%
Kp at 3 h [5]: 1.1
concentration at 3 h [6]: 2680 nM
pIC50 [7]: 7.40
concentration at 3 h [8]: 2990 nM
Cp(f) [9]: 30 nM
MRT [10]: 36 min
Activity (Rattus norvegicus [11]): 3%
inhibition at 10 µM (hERG (KCNH2) [12]): 39%
Ratio [13]: 0.7
pIC50 (Cytochrome P450 2D6): < 4.30
concentration at 3 h [14]: 2600 nM
pIC50 (Cytochrome P450 2C19): 4.44
Activity (Rattus norvegicus [15]): 53%
pIC50 (Cytochrome P450 2C8): 5.02
fraction unbound at 5 h, 1 µM [16]: 0.012
Papp A→B at 1 µM [17]: 78 ×10⁻⁶ cm/s
Activity (Rattus norvegicus [18]): 47%
Ratio [19]: 0.9
inhibition at 1 µM (hERG (KCNH2) [20]): 8%
pIC50 (Cytochrome P450 3A4): < 4.30
pIC50 (Gamma-secretase [21]): < 4.52
pIC50 (Cytochrome P450 2C9): 4.60
pIC50 (Gamma-secretase [1]): 7.40

Compound: CCn1nnc2c1CCC(Nc1nc3c(-c4ccc(F)cc4C)cccn3n1)C2 (centres undefined)
pIC50 (Gamma-secretase [1]): 5.66

Compound: CCn1ncc2c1CCC(Nc1nc3c(-c4ccc(F)cc4C)cccn3n1)C2 (centres undefined)
pIC50 (Gamma-secretase [1]): 7.15

Compound: CCc1nn(C)c2c1CCC(Nc1nc3c(-c4ccc(F)cc4C)cccn3n1)C2 (centres undefined)
pIC50 (Gamma-secretase [1]): 5.50

Compound: Cc1cc(F)ccc1-c1cccn2nc(NC3CCc4[nH]ncc4C3)nc12 (centres undefined)
pIC50 (Gamma-secretase [1]): 5.34

Compound: CCn1ncc2c1CCC(Nc1nc3c(-c4cnccc4OC)cccn3n1)C2 (centres undefined)
pIC50 (Gamma-secretase [1]): 6.92

Compound: CCCCn1ncc2c1CCC(Nc1nc3c(-c4ccc(F)cc4C)cccn3n1)C2 (centres undefined)
pIC50 (Gamma-secretase [1]): 5.56

Compound: Cc1cc(F)ccc1-c1cccn2nc(NC3CCc4c(cnn4C)C3)nc12 (centres undefined)
pIC50 (Gamma-secretase [1]): 6.42

Compound: Cc1cc(F)ccc1-c1cccn2nc(NC3CCc4cnn(C)c4C3)nc12 (centres undefined)
pIC50 (Gamma-secretase [1]): < 4.52

Compound: CCn1ncc2c1CCC(Nc1nc3c(-c4cccnc4C)cccn3n1)C2 (centres undefined)
pIC50 (Gamma-secretase [1]): 6.17

Compound: CCn1ncc2c1CCC(Nc1nc3c(-c4cc(F)c(F)c(F)c4)cccn3n1)C2 (centres undefined)
pIC50 (Gamma-secretase [1]): 7.52

Compound: Cc1cc(F)ccc1-c1cccn2nc(NC3CCc4c(cnn4C(C)C)C3)nc12 (centres undefined)
pIC50 (Gamma-secretase [1]): 6.37

Other lines, results leading:

pIC50 (Gamma-secretase [1]): 7.40
Compound: CCn1ncc2c1CCC(Nc1nc3c(-c4cccc(Cl)c4)cccn3n1)C2 (centres undefined)

pIC50 (Gamma-secretase [1]): 7.05
Compound: CCn1ncc2c1CCC(Nc1nc3c(-c4ccc(OC)nc4)cccn3n1)C2 (centres undefined)

pIC50 (Gamma-secretase [1]): 6.46
Compound: CCn1ncc2c1CCC(Nc1nc3c(-c4cccnc4)cccn3n1)C2 (centres undefined)

pIC50 (Gamma-secretase [1]): 7.22
Compound: CCn1ncc2c1CCC(Nc1nc3c(-c4ccc(Cl)cc4)cccn3n1)C2 (centres undefined)

pIC50 (Gamma-secretase [1]): 6.71
Compound: CCn1ncc2c1CC[C@H](Nc1nc3c(-c4ccc(F)c(Cl)c4)cccn3n1)C2

pIC50 (Gamma-secretase [1]): 7.30
Compound: CCn1ncc2c1CCC(Nc1nc3c(-c4ccc(N(C)C)nc4)cccn3n1)C2 (centres undefined)
